Reference: ChEMBL document CHEMBL1641460, “Potent and selective thiophene urea-templated inhibitors of S6K” (Bioorg Med Chem Lett, 2011)
Values after ≈ are worked out from the molar mass of the structure shown.

Key:
[1] = target: Ribosomal protein S6 kinase beta-1 (Homo sapiens, UniProt P23443); experiment: Inhibition of S6K1
[2] = Kinetic solubility of the compound in 50 mM phosphate buffer at pH 6.5; format: physicochemical
[3] = Half life in human liver microsomes at 1 uM by LC/MS/MS analysis; format: ADME, Microsome
In short: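 Test compound incubated with human liver microsomes to measure Phase I metabolic stability. Remaining compound quantified by LC/MS/MS, and stability reported as half-life (T1/2) in minutes.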

[4] = target: T1, CYP1A2 (Homo sapiens, UniProt P05177); experiment: Inhibition of CYP1A2 at 3 uM by LC/MS/MS analysis; format: ADME
T1 sequence (P05177 whole entry): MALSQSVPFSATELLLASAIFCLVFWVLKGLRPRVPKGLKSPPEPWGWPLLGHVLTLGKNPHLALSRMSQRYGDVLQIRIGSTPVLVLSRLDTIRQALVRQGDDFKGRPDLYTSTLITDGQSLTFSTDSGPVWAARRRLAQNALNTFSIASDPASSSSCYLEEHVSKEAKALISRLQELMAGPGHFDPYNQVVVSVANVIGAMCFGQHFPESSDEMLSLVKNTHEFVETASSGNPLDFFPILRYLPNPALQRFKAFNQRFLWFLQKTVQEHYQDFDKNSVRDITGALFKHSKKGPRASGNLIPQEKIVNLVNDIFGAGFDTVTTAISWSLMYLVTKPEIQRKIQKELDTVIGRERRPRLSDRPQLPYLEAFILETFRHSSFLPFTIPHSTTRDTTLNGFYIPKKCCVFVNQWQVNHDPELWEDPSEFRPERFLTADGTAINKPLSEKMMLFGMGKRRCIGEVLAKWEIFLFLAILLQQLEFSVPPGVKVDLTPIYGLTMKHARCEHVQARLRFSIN

[5] = target: CYP2C9 (Homo sapiens, UniProt P11712); experiment: Inhibition of CYP2C9 at 3 uM by LC/MS/MS analysis; format: ADME
[6] = target: CYP3A4 (Homo sapiens, UniProt P08684); experiment: Inhibition of CYP3A4 at 3 uM by LC/MS/MS analysis; format: ADME
[7] = target: Rho-associated protein kinase 1 (Homo sapiens) (UniProt Q13464); experiment: Inhibition of ROCK1 at 1 uM
[8] = target: Serine/threonine-protein kinase Chk1 (Homo sapiens) (UniProt O14757); experiment: Inhibition of CHEK1 at 1 uM
[9] = target: Epidermal growth factor receptor (Homo sapiens) (UniProt P00533); experiment: Inhibition of EGFR at 1 uM
[10] = target: Serine/threonine-protein kinase 3 (Homo sapiens) (UniProt Q13188); experiment: Inhibition of STK3 at 1 uM
[11] = target: Inhibitor of nuclear factor kappa-B kinase subunit epsilon (Homo sapiens) (UniProt Q14164); experiment: Inhibition of IKBKE at 1 uM
[12] = target: Serine/threonine-protein kinase PAK 4 (Homo sapiens) (UniProt O96013); experiment: Inhibition of PAK4 at 1 uM
[13] = target: Serine/threonine-protein kinase pim-2 (Homo sapiens) (UniProt Q9P1W9); experiment: Inhibition of PIM2 at 1 uM
[14] = target: Casein kinase II subunit alpha (Homo sapiens) (UniProt P68400); experiment: Inhibition of CSNK2A1 at 1 uM
[15] = target: Mitogen-activated protein kinase kinase kinase 9 (Homo sapiens) (UniProt P80192); experiment: Inhibition of MAP3K9 at 1 uM
[16] = target: High affinity nerve growth factor receptor (Homo sapiens) (UniProt P04629); experiment: Inhibition of NTRK1 at 1 uM
[17] = target: Tyrosine-protein kinase Lck (Homo sapiens) (UniProt P06239); experiment: Inhibition of LCK at 1 uM
[18] = target: Tyrosine-protein kinase ABL1 (Homo sapiens) (UniProt P00519); experiment: Inhibition of ABL1 at 1 uM
[19] = target: Protein kinase C zeta type (Homo sapiens) (UniProt Q05513); experiment: Inhibition of PRKCZ at 1 uM
[20] = target: Cyclin-dependent kinase 6 (Homo sapiens) (UniProt Q00534); experiment: Inhibition of CDK6 at 1 uM
[21] = target: Calcium/calmodulin-dependent protein kinase type 1 (Homo sapiens) (UniProt Q14012); experiment: Inhibition of CAMK1 at 1 uM
[22] = target: Serine/threonine-protein kinase TAO3 (Homo sapiens) (UniProt Q9H2K8); experiment: Inhibition of TAOK3 at 1 uM
[23] = target: Hepatocyte growth factor receptor (Homo sapiens) (UniProt P08581); experiment: Inhibition of MET at 1 uM
[24] = target: Vascular endothelial growth factor receptor 2 (Homo sapiens) (UniProt P35968); experiment: Inhibition of KDR at 1 uM
[25] = target: Mitogen-activated protein kinase 1 (Homo sapiens) (UniProt P28482); experiment: Inhibition of MAPK1 at 1 uM
[26] = target: Rho-associated protein kinase 1 (Homo sapiens) (UniProt Q13464); experiment: Inhibition of ROCK1 at 10 uM
[27] = target: Casein kinase I isoform delta (Homo sapiens) (UniProt P48730); experiment: Inhibition of CSNK1D at 10 uM
[28] = target: Aurora kinase A (Homo sapiens) (UniProt O14965); experiment: Inhibition of aurora A at 10 uM
[29] = target: Serine/threonine-protein kinase PAK 4 (Homo sapiens) (UniProt O96013); experiment: Inhibition of PAK4 at 10 uM
[30] = target: Dual specificity protein kinase CLK1 (Homo sapiens) (UniProt P49759); experiment: Inhibition of CLK1 at 10 uM
[31] = target: Mitogen-activated protein kinase kinase kinase 9 (Homo sapiens) (UniProt P80192); experiment: Inhibition of MAP3K9 at 10 uM
[32] = target: Glycogen synthase kinase-3 beta (Homo sapiens) (UniProt P49841); experiment: Inhibition of GSK3b at 10 uM
[33] = target: Mitogen-activated protein kinase 14 (Homo sapiens) (UniProt Q16539); experiment: Inhibition of MAPK14 at 10 uM
[34] = target: Myosin light chain kinase 2, skeletal/cardiac muscle (Homo sapiens) (UniProt Q9H1R3); experiment: Inhibition of MYLK2 at 10 uM
[35] = target: Serine/threonine-protein kinase TAO3 (Homo sapiens) (UniProt Q9H2K8); experiment: Inhibition of TAOK3 at 10 uM
[36] = target: Hepatocyte growth factor receptor (Homo sapiens) (UniProt P08581); experiment: Inhibition of MET at 10 uM
[37] = target: Protein kinase C beta type (Homo sapiens) (UniProt P05771); experiment: Inhibition of PRKCB at 10 uM
[38] = target: RAC-alpha serine/threonine-protein kinase (Homo sapiens) (UniProt P31749); experiment: Inhibition of AKT1 at 10 uM
[39] = target: Serine/threonine-protein kinase Chk2 (Homo sapiens) (UniProt O96017); experiment: Inhibition of CHEK2 at 10 uM
[40] = target: Mitogen-activated protein kinase 1 (Homo sapiens) (UniProt P28482); experiment: Inhibition of MAPK1 at 10 uM
[41] = target: Tyrosine-protein kinase JAK3 (Homo sapiens) (UniProt P52333); experiment: Inhibition of JAK3 at 1 uM
[42] = target: Tyrosine-protein kinase JAK3 (Homo sapiens) (UniProt P52333); experiment: Inhibition of JAK3 at 10 uM

Sequence of Tyrosine-protein kinase JAK3 (Homo sapiens) (P52333 whole entry, looked up): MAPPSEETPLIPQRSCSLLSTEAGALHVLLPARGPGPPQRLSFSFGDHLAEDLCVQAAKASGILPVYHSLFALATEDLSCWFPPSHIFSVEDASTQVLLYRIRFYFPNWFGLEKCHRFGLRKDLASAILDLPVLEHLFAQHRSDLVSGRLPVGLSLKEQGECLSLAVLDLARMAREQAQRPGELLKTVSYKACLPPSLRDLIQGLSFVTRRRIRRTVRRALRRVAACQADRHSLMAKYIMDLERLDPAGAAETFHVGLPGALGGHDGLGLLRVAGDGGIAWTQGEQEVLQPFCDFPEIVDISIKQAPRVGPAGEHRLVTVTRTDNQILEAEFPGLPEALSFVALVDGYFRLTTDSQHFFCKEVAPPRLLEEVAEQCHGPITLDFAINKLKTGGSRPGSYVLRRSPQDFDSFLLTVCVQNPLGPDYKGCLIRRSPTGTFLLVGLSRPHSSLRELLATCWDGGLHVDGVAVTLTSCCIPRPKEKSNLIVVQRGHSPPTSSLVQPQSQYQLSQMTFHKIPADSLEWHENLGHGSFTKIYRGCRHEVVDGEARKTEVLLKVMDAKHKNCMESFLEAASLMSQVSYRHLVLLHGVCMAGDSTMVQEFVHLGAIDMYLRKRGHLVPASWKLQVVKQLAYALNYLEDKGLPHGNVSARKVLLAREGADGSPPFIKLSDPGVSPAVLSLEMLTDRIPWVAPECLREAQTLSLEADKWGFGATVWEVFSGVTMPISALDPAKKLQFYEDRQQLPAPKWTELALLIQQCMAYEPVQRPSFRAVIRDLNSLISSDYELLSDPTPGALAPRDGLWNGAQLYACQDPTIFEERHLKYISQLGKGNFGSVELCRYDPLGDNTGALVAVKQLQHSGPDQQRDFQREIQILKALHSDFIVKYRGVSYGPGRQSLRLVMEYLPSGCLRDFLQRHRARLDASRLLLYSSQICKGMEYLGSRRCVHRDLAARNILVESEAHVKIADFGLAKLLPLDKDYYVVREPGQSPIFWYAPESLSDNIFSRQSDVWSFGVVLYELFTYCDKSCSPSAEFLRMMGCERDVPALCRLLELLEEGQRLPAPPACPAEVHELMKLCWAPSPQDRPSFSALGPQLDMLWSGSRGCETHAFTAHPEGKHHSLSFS
Sequence of Mitogen-activated protein kinase kinase kinase 9 (Homo sapiens) (P80192 whole entry, looked up): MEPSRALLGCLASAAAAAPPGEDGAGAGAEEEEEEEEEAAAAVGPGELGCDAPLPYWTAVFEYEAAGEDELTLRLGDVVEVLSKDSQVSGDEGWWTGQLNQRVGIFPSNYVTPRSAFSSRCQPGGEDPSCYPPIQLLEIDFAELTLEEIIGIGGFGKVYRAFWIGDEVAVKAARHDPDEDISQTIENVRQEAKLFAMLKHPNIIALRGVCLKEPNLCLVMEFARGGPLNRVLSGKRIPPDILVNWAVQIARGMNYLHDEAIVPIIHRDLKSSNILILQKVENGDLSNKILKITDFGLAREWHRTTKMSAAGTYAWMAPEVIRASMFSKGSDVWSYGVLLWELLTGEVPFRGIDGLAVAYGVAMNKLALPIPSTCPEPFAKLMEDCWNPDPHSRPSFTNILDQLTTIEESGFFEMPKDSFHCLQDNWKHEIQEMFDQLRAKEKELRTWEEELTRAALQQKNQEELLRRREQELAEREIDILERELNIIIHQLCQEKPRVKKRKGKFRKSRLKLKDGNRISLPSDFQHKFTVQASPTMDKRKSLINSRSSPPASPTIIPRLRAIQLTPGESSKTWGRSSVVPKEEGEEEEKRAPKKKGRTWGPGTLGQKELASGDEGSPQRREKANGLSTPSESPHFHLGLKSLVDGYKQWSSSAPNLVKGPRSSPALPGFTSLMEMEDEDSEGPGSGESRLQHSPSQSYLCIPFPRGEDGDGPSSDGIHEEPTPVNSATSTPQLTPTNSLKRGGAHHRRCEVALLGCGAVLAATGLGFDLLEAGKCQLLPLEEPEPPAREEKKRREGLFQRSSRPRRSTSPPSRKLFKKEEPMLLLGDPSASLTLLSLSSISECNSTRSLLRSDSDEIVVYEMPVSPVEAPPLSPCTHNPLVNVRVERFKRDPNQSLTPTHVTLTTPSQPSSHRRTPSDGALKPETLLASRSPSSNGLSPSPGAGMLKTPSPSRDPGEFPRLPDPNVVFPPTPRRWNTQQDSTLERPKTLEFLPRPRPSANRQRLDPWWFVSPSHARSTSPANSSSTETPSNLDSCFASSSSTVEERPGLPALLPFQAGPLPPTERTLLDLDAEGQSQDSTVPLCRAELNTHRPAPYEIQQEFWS
Sequence of Hepatocyte growth factor receptor (Homo sapiens) (P08581 whole entry): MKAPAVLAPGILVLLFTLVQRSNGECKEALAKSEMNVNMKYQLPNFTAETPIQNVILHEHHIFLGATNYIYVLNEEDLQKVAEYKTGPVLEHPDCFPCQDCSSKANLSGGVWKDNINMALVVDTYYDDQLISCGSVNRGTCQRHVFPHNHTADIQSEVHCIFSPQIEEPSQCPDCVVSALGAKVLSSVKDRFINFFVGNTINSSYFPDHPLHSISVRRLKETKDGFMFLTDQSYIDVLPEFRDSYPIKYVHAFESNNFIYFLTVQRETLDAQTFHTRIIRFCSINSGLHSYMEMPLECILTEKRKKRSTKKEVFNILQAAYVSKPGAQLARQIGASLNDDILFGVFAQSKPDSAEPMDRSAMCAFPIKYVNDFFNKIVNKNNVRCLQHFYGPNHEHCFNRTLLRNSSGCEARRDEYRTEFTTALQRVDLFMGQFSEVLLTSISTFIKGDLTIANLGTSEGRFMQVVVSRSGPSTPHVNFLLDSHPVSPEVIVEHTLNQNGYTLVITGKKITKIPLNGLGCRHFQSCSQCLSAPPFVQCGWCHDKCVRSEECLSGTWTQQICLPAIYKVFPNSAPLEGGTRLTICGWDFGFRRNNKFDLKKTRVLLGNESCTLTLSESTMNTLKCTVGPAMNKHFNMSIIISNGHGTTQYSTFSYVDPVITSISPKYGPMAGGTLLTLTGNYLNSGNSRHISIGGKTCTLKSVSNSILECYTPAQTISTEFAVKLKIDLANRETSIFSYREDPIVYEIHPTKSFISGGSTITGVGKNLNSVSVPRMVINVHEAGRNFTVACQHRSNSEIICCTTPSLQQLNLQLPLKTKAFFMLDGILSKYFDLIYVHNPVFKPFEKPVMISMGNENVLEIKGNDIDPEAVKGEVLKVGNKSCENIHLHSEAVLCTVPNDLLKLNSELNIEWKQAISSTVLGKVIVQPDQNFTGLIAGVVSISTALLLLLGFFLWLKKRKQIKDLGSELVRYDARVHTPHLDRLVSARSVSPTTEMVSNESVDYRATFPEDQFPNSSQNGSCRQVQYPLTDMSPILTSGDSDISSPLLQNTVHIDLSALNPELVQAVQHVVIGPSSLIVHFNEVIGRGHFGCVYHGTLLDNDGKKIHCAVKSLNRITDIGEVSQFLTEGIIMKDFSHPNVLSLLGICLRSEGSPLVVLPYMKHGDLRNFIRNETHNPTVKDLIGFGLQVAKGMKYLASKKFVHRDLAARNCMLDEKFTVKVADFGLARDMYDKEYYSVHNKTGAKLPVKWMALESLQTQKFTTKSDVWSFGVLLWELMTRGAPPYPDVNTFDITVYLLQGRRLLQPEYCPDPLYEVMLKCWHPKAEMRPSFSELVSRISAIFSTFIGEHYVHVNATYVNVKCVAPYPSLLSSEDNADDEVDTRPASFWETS
Sequence of Serine/threonine-protein kinase TAO3 (Homo sapiens) (Q9H2K8 whole entry): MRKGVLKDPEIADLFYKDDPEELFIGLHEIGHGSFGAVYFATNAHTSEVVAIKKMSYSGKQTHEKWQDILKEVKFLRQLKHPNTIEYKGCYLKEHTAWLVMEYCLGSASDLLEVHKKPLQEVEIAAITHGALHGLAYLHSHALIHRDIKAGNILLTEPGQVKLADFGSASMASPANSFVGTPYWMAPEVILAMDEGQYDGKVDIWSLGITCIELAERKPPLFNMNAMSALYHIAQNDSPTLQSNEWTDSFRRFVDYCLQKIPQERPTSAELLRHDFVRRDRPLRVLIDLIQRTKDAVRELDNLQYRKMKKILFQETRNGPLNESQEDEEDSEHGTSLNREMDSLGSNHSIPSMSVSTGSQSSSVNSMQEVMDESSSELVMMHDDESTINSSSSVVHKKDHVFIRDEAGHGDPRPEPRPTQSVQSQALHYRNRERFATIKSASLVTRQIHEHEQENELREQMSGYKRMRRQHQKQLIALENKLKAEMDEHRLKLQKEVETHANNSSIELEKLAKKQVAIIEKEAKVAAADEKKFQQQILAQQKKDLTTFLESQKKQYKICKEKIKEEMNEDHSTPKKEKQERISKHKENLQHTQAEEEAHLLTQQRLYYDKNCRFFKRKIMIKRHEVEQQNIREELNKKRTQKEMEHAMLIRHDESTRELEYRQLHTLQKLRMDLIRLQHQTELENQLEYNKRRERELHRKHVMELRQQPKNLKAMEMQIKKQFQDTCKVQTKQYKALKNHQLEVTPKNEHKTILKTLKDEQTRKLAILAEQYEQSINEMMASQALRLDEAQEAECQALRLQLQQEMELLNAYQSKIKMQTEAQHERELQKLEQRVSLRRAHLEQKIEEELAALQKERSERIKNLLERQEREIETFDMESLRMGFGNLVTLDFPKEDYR
Sequence of Serine/threonine-protein kinase PAK 4 (Homo sapiens) (O96013 whole entry, looked up): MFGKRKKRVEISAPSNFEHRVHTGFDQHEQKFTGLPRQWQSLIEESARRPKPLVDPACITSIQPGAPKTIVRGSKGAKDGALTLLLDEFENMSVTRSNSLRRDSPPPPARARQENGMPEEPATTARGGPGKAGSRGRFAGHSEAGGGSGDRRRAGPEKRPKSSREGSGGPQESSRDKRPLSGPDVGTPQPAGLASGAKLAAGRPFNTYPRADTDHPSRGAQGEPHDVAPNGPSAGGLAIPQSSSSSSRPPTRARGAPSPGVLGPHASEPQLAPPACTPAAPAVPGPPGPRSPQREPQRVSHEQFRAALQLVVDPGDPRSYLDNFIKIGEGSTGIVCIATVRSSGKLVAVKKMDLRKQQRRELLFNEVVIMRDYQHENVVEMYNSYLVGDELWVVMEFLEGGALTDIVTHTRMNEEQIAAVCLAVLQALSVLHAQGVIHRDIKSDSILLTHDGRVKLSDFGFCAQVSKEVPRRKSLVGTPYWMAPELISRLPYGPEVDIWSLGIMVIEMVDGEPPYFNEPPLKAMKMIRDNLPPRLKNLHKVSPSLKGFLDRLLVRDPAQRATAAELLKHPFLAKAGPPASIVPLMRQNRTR

Compound: CC(C)(C)c1cc(C(=O)O)c(NC(=O)Nc2ccc3[nH]ncc3c2)s1
- IC50 [1]: 52 nM
- solubility kinetic [2]: 143 µg/mL (≈ 399 µM)
- half-life at 1 µM [3]: > 2 h
- inhibition at 3 µM [4]: 6%
- inhibition at 3 µM [5]: 55%
- inhibition at 3 µM [6]: 0%
- inhibition [7]: 10%
- inhibition [8]: 10%
- inhibition [9]: 10%
- inhibition [10]: 0%
- inhibition [11]: 10%
- inhibition [12]: 0%
- inhibition [13]: 0%
- inhibition [14]: 30%
- inhibition [15]: 20%
- inhibition [16]: 10%
- inhibition [17]: 0%
- inhibition [18]: 0%
- inhibition [19]: 20%
- inhibition [20]: 0%
- inhibition [21]: 10%
- inhibition [22]: 10%
- inhibition [23]: 0%
- inhibition [24]: 0%
- inhibition [25]: 10%
- inhibition [26]: 10%
- inhibition [27]: 20%
- inhibition [28]: 0%
- inhibition [29]: 0%
- inhibition [30]: 10%
- inhibition [31]: 20%
- inhibition [32]: 10%
- inhibition [33]: 10%
- inhibition [34]: 10%
- inhibition [35]: 10%
- inhibition [36]: 0%
- inhibition [37]: 10%
- inhibition [38]: 0%
- inhibition [39]: 20%
- inhibition [40]: 10%
- inhibition [41]: 40%
- inhibition [42]: 40%
